# Experimental data: ChEMBL document CHEMBL5579848, “Isothiocyanate-Corticosteroid Conjugates against asthma: Unity makes strength” (Eur J Med Chem, 2024)
# Calls of active or inactive are those of the source. The rule behind the calls is not given here.
# Tests used:
# RBL-2H3 [1] = assay: Inhibition of mast cell degranulation in DNP-HSA antigen sensitized rat RBL-2H3 cells assessed as reduction in beta-hexoaminosidase release at 100 uM preincubated for 5 mins followed by DNP addition and measured after 1 hr by multiplate reader; assay type: functional, cell-based; settings: time 65.0 min
# Procedure, shortened: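 RBL-2H3 cells (72×10^3/well) were sensitized overnight with anti-DNP IgE 0.50 µg/ml, then moved to phenol-free DMEM with 1 mg/ml BSA. Cells were preincubated 5 min at 37 °C with 0.1 % DMSO, cromolyn 1 mM or compound 100 μM, then challenged with DNP-HSA 10 ng/ml. After 1 h, supernatant was incubated 1 h with 1.4 mM p-nitrophenyl-N-acetyl-β-D-glucosaminide (citrate pH 4.2), stopped with Trizma pH 9.4, and read at 405 nm.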
# [2] = Solubility of compound in water at 5 mg incubated at 25 degreeC for 6 hrs by UHPLC analysis; assay type: physicochemical
# Procedure, shortened: (§1)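 Solid compound (5 mg) was shaken in 1 mL water, PBS (pH 7.4, 50 mM) or pepsin-free SGF (pH 1.2) for 6 h at 25 °C. Suspensions were filtered (0.45 μm) and the filtrate quantified by UHPLC, reported in mg/L; triplicate, mean values.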
# [3] = Induction of H2S release in PBS at pH 7.4 at 100 uM pretreated with L-Cys for 10 mins followed by compound addition and measured after 30 mins by free radical analyzer; assay type: physicochemical; settings: buffer, pH 7.4, 0.5 h
# Procedure, shortened: (§2)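 An H2S-selective mini-electrode was equilibrated in PBS pH 7.4, and compound was added to 100 μM final (1 % DMSO). Amperometric current was recorded for 30 min, with or without L-cysteine 4 mM added 10 min before. Current was converted to H2S using NaHS calibration (1–10 µM, pH 4.0); mean ± SEM.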
# [4] = Solubility of compound in PBS at pH 7.4 at 5 mg incubated at 25 degreeC for 6 hrs by UHPLC analysis; assay type: physicochemical; procedure, shortened: as §1
# RBL-2H3 [5] = assay: Cytotoxicity against rat RBL-2H3 cells assessed as reduction cell viability at 100 uM after 24 hrs by WST assay; assay type: toxicity, cell-based; settings: rbl-2h3, 24 h
# Procedure, shortened: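 RBL-2H3 cells were grown in MEM with 10 % FBS, 10^4 cells/well, and attached for 24 h. They were then exposed 24 h to 100 μM compound (final) or 0.1 % DMSO. WST-1 (1:10) was added for 60 min at 37 °C and absorbance read at 450 nm. Viability is expressed as % of vehicle; mean ± SEM.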
# [6] = Induction of H2S release in PBS at pH 7.4 at 100 uM measured after 30 mins by free radical analyzer; assay type: physicochemical; settings: buffer, pH 7.4, 0.5 h; procedure, shortened: as §2
# [7] = Solubility of compound in simulated gastric fluid at pH 1.2 in absence of pepsin at 5 mg incubated at 25 degreeC for 6 hrs by UHPLC analysis; assay type: ADME; settings: simulated gastric fluid without pepsin; procedure, shortened: as §1
# Albumin [8] = target: T1, Albumin (Bos taurus, UniProt P02769); assay: Stability in 3% bovine serum albumin assessed as parent compound remaining at 200 uM incubated at 37 degreeC for 10 mins by UHPLC analysis; assay type: ADME; settings: cattle, 3% bovine serum albumin solution, read-out: Stability
# Procedure, shortened: (§3)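 A 10 mM DMSO stock was diluted to 200 μM in 3 % BSA in PBS and incubated at 37 ± 0.5 °C for up to 4 h. Timed samples were deproteinized with an equal volume of acetonitrile/0.1 % TFA, centrifuged, filtered and quantified by UHPLC. Results are given as pseudo-first-order t1/2 or % parent remaining at 10 min; n ≥ 3.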
# [9] = Half life in simulated gastric fluid at pH 1.2 in absence of pepsin at 100 uM incubated at 37 degreeC up to 24 hrs by UPHLC analysis; assay type: ADME; settings: simulated gastric fluid without pepsin
# Procedure, shortened: (§4)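 A 10 mM DMSO stock was diluted to 100 μM in PBS (pH 7.4, 50 mM) or pepsin-free SGF (pH 1.2) and held at 37 ± 0.5 °C for 24 h. Timed aliquots were quantified by reverse-phase UHPLC-DAD against calibration curves (1.56–100 ppm), tracking the parent compound plus aminoacetate and corticosteroid metabolites. Pseudo-first-order t1/2 was calculated; n = 3.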
# [10] = Half life in PBS at pH 7.4 at 100 uM incubated at 37 degreeC up to 24 hrs by UPHLC analysis; assay type: ADME; procedure, shortened: as §4
# Albumin [11] = target: T1, Albumin; assay: Half life in 3% bovine serum albumin at 200 uM incubated up to 4 hrs by UHPLC analysis; assay type: ADME; settings: cattle, 3% bovine serum albumin solution; procedure, shortened: as §3
# Mus musculus [12] = assay: Anti-asthmatic activity in OVA-induced female BALB/c mouse model assessed as inhibition of bronchial hyperreactivity at 3.512 x 10^-6M, ip for 30 min before every ovalbumin challenge on day 0 and 7 and measured after 21 days by isometric force transducer analysis; assay type: functional, organism-based; settings: dose 3.512 10^-6M, time 21.0 day
# Procedure, shortened: (§5)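 Female BALB/c mice (20 g, 8 weeks) sensitized s.c. with 100 μg ovalbumin adsorbed to 13.3 mg aluminum hydroxide gel (0.4 ml) on days 0 and 7; saline controls. Test agent (1–2 mg/kg, or equimolar 3,51 × 10^-6 mol) or vehicle given ip 30 min before each OVA dose. Killed day 21 by enflurane overdose; lungs, bronchi, blood collected.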
# Mus musculus [13] = assay: Anti-asthmatic activity in OVA-induced female BALB/c mouse model assessed as reduction in IgE level in plasma at 3.512 x 10^-6M, ip for 30 min before every ovalbumin challenge on day 0 and 7 and measured after 21 days by ELISA; assay type: functional, organism-based; settings: dose 3.512 10^-6M, time 21.0 day; procedure, shortened: as §5
# Mus musculus [14] = assay: Anti-asthmatic activity in OVA-induced female BALB/c mouse model assessed as reduction in pulmonary IL-13 level at 3.512 x 10^-6M, ip for 30 min before every ovalbumin challenge on day 0 and 7 and measured after 21 days by ELISA; assay type: functional, organism-based; settings: dose 3.512 10^-6M, time 21.0 day; procedure, shortened: as §5
# Mus musculus [15] = assay: Anti-asthmatic activity in OVA-induced female BALB/c mouse model assessed as reduction in lung damage at 3.512 x 10^-6M, ip for 30 min before every ovalbumin challenge on day 0 and 7 and measured after 21 days by H and E staining based microscopic analysis; assay type: functional, organism-based; settings: dose 3.512 10^-6M, time 21.0 day; procedure, shortened: as §5
# T1 sequence (P02769 whole entry): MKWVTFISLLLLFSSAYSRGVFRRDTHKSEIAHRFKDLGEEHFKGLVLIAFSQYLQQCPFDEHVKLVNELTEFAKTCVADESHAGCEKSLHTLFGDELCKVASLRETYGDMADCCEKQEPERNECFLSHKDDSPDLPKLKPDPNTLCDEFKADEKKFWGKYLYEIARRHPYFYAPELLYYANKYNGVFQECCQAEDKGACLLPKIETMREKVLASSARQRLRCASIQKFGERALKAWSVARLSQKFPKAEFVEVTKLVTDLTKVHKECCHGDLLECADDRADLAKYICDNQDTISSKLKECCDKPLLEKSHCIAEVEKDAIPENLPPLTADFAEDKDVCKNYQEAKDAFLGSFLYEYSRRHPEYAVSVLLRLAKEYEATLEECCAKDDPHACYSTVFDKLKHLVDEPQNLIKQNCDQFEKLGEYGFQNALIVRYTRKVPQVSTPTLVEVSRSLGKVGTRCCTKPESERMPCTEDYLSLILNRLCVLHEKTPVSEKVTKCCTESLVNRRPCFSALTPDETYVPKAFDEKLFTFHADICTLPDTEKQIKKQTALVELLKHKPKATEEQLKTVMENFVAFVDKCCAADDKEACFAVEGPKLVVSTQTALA
Structure (SMILES),inhibition (RBL-2H3 [1]),solubility at 6 h [2] [µg/mL],Activity [3],solubility at 6 h [4] [µg/mL],Activity (RBL-2H3 [5]),Activity [6],solubility at 6 h [7] [µg/mL],"remaining at 10 min, 200 µM (Albumin [8]) [%]",half-life at 100 µM [9] [h],half-life at 100 µM [10] [h],half-life at 200 µM (Albumin [11]) [h],Activity (Mus musculus [12]),Activity (Mus musculus [13]),Activity (Mus musculus [14]),Activity (Mus musculus [15])
C[C@]12C=CC(=O)C=C1CC[C@@H]1[C@@H]2C(=O)C[C@@]2(C)[C@H]1CC[C@]2(O)C(=O)COC(=O)CN,Active,,,,,,,,,,,,,,
C[C@]12C=CC(=O)C=C1CC[C@@H]1[C@@H]2C(=O)C[C@@]2(C)[C@H]1CC[C@]2(O)C(=O)COC(=O)CN=C=S,Active,5.26,~ 2 uM,15.9,Non-Toxic,~ 2 uM,16.1,19,18,0.2,,,,,
CCCCC(=O)O[C@]1(C(=O)COC(=O)CN=C=S)[C@@H](C)C[C@H]2[C@@H]3CCC4=CC(=O)C=C[C@]4(C)[C@@]3(F)[C@@H](O)C[C@@]21C,,< 0.1,Active,0.12,Toxic,Active,0.16,,> 24,> 24,1,,,,
C[C@]12C=CC(=O)C=C1CC[C@@H]1[C@@H]2[C@@H](O)C[C@@]2(C)[C@H]1C[C@H]1O[C@@H](C3CCCCC3)O[C@]12C(=O)COC(=O)CN,Active,,,,,,,,,,,inactive,Active,inactive,inactive
C[C@@H]1C[C@H]2[C@@H]3CCC4=CC(=O)C=C[C@]4(C)[C@@]3(F)[C@@H](O)C[C@]2(C)[C@@]1(O)C(=O)COC(=O)CN=C=S,Active,0.14,~ 2 uM,< 0.1,Non-Toxic,~ 2 uM,< 0.1,6,10,0.7,,,,,
